Screening data as filed in PubChem.
Rows were chosen to be rich in hits. Some 2.6% of all compounds tested hit in one or more screens of this group.
UCH37 DUB inh: inhibitors of human deubiquitinating enzyme UCH37. purified proteasome/UCH37, Ub-AMC cleavage fluorescence. inhibition, % (test concentration not listed). 330,000 compounds, 0.33% hits. AID 588478;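 active = mean inhibition over replicate wells above about 20%, limit read from the data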
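Schedule: 30 min plus 25 min, room temperature / Material: human UCH37 within purified proteasomes / Technique: AMC fluorescence intensity at 355/460 nm / Buffer or medium: pH 7.4 Tris-HCl (50 mM) with ovalbumin, ATP-MgCl2, DTT / Controls: wells without proteasome as full block, compound-free enzyme plus substrate as uninhibited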
FGF22 binding: shifts melting point of recombinant human FGF22; Q9HCT0; recombinant FGF22 thermal shift, SYPRO orange fluorescence; percent of sucrose octasulfate shift, DMSO zero; activity (Tm shift, normalised), % at 9.99 µM; 340,000 compounds, 1.5% hits;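 active = mean Tm shift, scaled 0 neutral to 100 positive control, at about 1.3% or above, every replicate too, limit read from the data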
NSD2 HMT inh: blocks human histone methyltransferase NSD2. O96028. NSD2 peptide methylation, AlphaScreen, 120 min. inhibition, % at 12.5 µM. 310,000 compounds, 0.54% hits. AID 743445; in the data active = inhibition above about 50%
Target sequence (O96028 whole entry, looked up): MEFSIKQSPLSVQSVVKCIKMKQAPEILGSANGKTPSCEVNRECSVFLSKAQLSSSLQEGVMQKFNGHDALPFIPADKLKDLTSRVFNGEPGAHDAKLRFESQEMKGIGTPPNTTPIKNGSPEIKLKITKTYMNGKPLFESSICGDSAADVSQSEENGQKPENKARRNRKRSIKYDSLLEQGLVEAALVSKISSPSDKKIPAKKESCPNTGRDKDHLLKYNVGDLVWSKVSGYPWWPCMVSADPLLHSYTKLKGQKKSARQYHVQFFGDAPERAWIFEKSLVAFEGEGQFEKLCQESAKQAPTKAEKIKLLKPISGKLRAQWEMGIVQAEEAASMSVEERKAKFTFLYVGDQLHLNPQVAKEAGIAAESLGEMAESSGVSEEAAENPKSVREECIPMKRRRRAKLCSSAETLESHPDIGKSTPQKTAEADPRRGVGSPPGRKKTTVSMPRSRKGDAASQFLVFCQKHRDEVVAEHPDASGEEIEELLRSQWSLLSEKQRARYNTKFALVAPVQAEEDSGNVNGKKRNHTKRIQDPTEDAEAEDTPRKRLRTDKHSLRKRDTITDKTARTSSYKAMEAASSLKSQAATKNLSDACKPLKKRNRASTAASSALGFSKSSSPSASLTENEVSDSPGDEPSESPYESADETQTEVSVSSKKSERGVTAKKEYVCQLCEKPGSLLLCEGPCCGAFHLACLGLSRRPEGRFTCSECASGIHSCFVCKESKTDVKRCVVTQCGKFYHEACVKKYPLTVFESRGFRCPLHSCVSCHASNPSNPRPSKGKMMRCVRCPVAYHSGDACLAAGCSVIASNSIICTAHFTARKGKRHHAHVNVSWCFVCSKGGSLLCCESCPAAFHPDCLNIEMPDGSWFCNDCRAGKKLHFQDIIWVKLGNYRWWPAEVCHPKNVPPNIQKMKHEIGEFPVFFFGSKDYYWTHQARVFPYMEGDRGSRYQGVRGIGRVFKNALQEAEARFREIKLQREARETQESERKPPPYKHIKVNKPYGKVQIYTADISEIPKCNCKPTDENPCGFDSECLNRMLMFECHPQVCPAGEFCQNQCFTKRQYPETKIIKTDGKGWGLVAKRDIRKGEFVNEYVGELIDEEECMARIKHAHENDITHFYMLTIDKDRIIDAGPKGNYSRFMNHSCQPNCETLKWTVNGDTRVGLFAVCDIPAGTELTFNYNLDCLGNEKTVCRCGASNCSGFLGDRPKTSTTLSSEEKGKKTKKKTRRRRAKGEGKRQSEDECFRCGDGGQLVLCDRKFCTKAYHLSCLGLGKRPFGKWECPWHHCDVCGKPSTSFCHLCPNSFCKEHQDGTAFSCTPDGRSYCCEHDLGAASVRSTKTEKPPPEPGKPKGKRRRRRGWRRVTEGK
Casp6 inh: blocks human caspase-6 cleavage activity. P55212. inhibition, % at 12.5 µM. AID 686996. 350,000 compounds, 0.53% hits. purified caspase-6, Z-VEID-R110 cleavage fluorescence;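 active = mean inhibition across replicates at least about 35%, with every replicate also reaching that limit, limit read from the data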
SIRT5 block: sirtuin-5 (human) deacylase inhibition | Q9NXA8 | 330,000 compounds, 1.1% hits | Purified SirT5, succinyl-peptide AMC, trypsin-coupled fluorescence | inhibition, % at 15 µM; in the data active = inhibition above about 15%
Alpha artifact: counter-screen for NSD2 inhibitors: AlphaScreen artifacts; AID 1053174; shares compounds with NSD2 HMT inh; AC35, µM (highest dose often 10 µM); 1,500 compounds, 9.4% hits; AlphaScreen artifact counterscreen, preloaded methylated H4 peptide; call rule not given here
Each line names hits and unclear results; the compound was inactive in the other large screens (follow-up assays come after a bar, where shown).

C[n+]1cccc2c(Br)ccc([O-])c21	NSD2 HMT inh 104.3, Casp6 inh 53.3 | Alpha artifact inactive
Cc1nc(S/C(=C\c2ccc(OCc3ccccc3Cl)cc2)C(=O)O)n[nH]1	none (no result: FGF22 binding, Casp6 inh, SIRT5 block)
COc1cc(CN2CCN(C(c3ccccc3)c3ccccc3)CC2)cc(OC)c1OC	none
CC(C)CNC(=O)c1cnn2c(C(F)(F)F)cc(C(F)(F)F)nc12	NSD2 HMT inh 53.5 | Alpha artifact inactive
O=C1CCCN1CCCNC(=S)Nc1ccccc1	none
O=Cc1ccc(N2CCCCC2)cc1	none
C[C@@H]1CN([C@H](C)CO)S(=O)(=O)c2ccc(-c3ccc(C(=O)N(C)C)cc3)cc2O[C@@H]1CN(C)Cc1ccccc1C(=O)O	none (no result: UCH37 DUB inh, NSD2 HMT inh, SIRT5 block)
Cc1ccc(NC(=S)N2CCC(NC(=O)c3cccc(F)c3)CC2)cc1	NSD2 HMT inh 88.7 | Alpha artifact inactive
CC(=NO)c1cc(Br)c2cccc3c2c1CC3	NSD2 HMT inh 66.1 (no result: UCH37 DUB inh, SIRT5 block) | Alpha artifact inactive
CCc1ccc(N2C(=O)CN(CC(=O)OC)C2=S)cc1	none
CN1CCN(c2ccc(NC(=O)COc3ccc4ccccc4c3)cc2)CC1	NSD2 HMT inh 124.5 | Alpha artifact inactive
CCCn1c2c(c(O)c(C(=O)NC)c1=O)CCCC2	none (no result: FGF22 binding, Casp6 inh, SIRT5 block)
COc1ccc(-c2c3c(nc4sc(C(=O)Nc5cc(C)on5)c(N)c24)CCC3)cc1	NSD2 HMT inh 51.6 (no result: FGF22 binding, Casp6 inh, SIRT5 block) | Alpha artifact inactive
Cc1[nH]c(=O)[nH]c1C(=O)CCCCC(=O)O	NSD2 HMT inh 129.8 | Alpha artifact inactive
CCNC(=O)[C@@H]1[C@@H](CO)[C@@H]2Cn3c(ccc(-c4ccccc4F)c3=O)[C@H]1N2CCC(F)(F)F	none (no result: UCH37 DUB inh, NSD2 HMT inh)
COc1ccc(NC(=O)Nc2ccc3c(c2)C(=O)N([C@@H](C)CO)C[C@H](C)[C@H](CN(C)Cc2ccccc2)OCCCC[C@@H](C)O3)cc1	none (no result: UCH37 DUB inh, NSD2 HMT inh)
COc1ccc(OCCSc2nnc(CCNC(=O)c3ccc(OC)cc3)n2C)cc1	none (no result: FGF22 binding, Casp6 inh, SIRT5 block)
[O-]/C(=C(\C(=S)NCCN1CCOCC1)[n+]1ccccc1)c1ccc(Cl)s1	none
CCN(CC)CCNC(=O)c1ccc(CS(=O)(=O)c2ccccc2C)o1	NSD2 HMT inh 51.2 | Alpha artifact inactive
CCC(=O)NC(=NOCc1ccc(F)cc1)c1nonc1NC(=O)CC	none (no result: FGF22 binding, NSD2 HMT inh, Casp6 inh, SIRT5 block)
CCCNC(=O)N[C@@H]1CC[C@H](CC(=O)NC2CCC2)O[C@@H]1CO	none (no result: UCH37 DUB inh, NSD2 HMT inh)
Cc1c(C(=O)c2no[n+]([O-])c2C(=O)c2cnn(C)c2C)cnn1C	NSD2 HMT inh 66.4 (no result: FGF22 binding, Casp6 inh, SIRT5 block) | Alpha artifact inactive
C[C@@H]1CCCCO[C@H](CN(C)C(=O)Nc2cccc3ccccc23)[C@@H](C)CN([C@@H](C)CO)C(=O)c2cc(NC(=O)c3ccncc3)ccc2O1	none (no result: UCH37 DUB inh, NSD2 HMT inh)
Cn1c(=O)[nH]c2nnc(-c3ccc(Cl)c(Cl)c3)nc2c1=O	NSD2 HMT inh 106.6 (no result: SIRT5 block) | Alpha artifact inactive
CC(C)N(C(=O)COC(=O)c1cncc(Br)c1)C(C)C	none
CCN(CC)CCNC(=O)Cc1nn(Cc2ccccc2)c(=O)c2ccccc12	NSD2 HMT inh 51.4 | Alpha artifact inactive
COc1cc(C=NNc2nc3ccccc3[nH]2)cc(OC)c1OC	none (no result: FGF22 binding, NSD2 HMT inh, Casp6 inh, SIRT5 block)
COc1ccccc1-c1cc(C(=O)NN=C/C=C/c2ccccc2[N+](=O)[O-])c2ccccc2n1	none (no result: FGF22 binding, NSD2 HMT inh, Casp6 inh, SIRT5 block)
CN1C(=O)C(CCC(=O)O)NC1=S (stereo not given)	NSD2 HMT inh 76.7 | Alpha artifact inactive
OC[C@H]1[C@@H](c2ccccc2)C2(CN(Cc3ccccn3)C2)N1Cc1cncnc1	none (no result: UCH37 DUB inh, NSD2 HMT inh)
O=C(CCN1C(=O)/C(=C\c2ccco2)SC1=S)Nc1ccc(C(=O)O)c(O)c1	NSD2 HMT inh 111.1, Casp6 inh 73.0, SIRT5 block 56.8 | Alpha artifact inactive
CS(=O)(=O)N(CC(=O)Nc1ccccc1C(=O)N1CCOCC1)c1ccc2c(c1)OCO2	none (no result: FGF22 binding, Casp6 inh, SIRT5 block)
Cc1cccc(OCC(=O)Nc2ncn[nH]2)c1C	NSD2 HMT inh 98.1 (no result: UCH37 DUB inh) | Alpha artifact inactive
COC(=O)[C@]1(C)N[C@H](CN(C)C(=O)Nc2ccccc2)[C@@H]2C(=O)N(Cc3ccccc3)C(=O)[C@@H]21	none (no result: NSD2 HMT inh)
CNCc1ccccc1Sc1ccc(OC)c(OC)c1	NSD2 HMT inh 56.2 (no result: FGF22 binding, Casp6 inh, SIRT5 block) | Alpha artifact inactive
COc1ccc(S(=O)(=O)Nc2ccc3c(c2)C(=O)N([C@H](C)CO)C[C@@H](C)[C@H](CN(C)C)OCCCC[C@H](C)O3)cc1	none (no result: UCH37 DUB inh, NSD2 HMT inh)
CN1C(=O)C(=O)/C(=C(/O)c2ccccc2)C1c1ccccc1 (stereo not given)	NSD2 HMT inh 58.9 | Alpha artifact inactive
Cc1ccc(C(=O)ON=C(c2ccccc2)c2cccnc2)cc1	none (no result: FGF22 binding, NSD2 HMT inh, Casp6 inh, SIRT5 block)
CN(C)c1ccc(C=c2c3ccccc3n3c2c2c([n+]3C)CCCC2)cc1	NSD2 HMT inh 71.3 (no result: UCH37 DUB inh, Casp6 inh) | Alpha artifact 4.45µM
COC(=O)c1ccc(NC(=O)CCS(=O)(=O)c2ccc(Br)s2)cc1	none (no result: FGF22 binding, Casp6 inh, SIRT5 block)
COC(=O)C(C(C)=O)C1=CC(=NS(=O)(=O)c2ccc(C)cc2)c2ccccc2C1=O (stereo not given)	none (no result: FGF22 binding, NSD2 HMT inh, Casp6 inh, SIRT5 block)
O=C(NCCN1CCCCC1)/C(=C/c1ccco1)NC(=O)c1ccccc1	NSD2 HMT inh 78.6 | Alpha artifact inactive
COc1cccc(CN2C(=O)C(C)N(C(=O)c3c(F)cccc3F)c3ccccc32)c1 (stereo not given)	NSD2 HMT inh 104.2 | Alpha artifact inactive
CC1Oc2ccc(C#N)cc2N(Cc2cccc(F)c2)C1=O (stereo not given)	NSD2 HMT inh 55.1 (no result: UCH37 DUB inh) | Alpha artifact inactive
CCN(CC)CCCNc1nc2ccccc2c2[nH]c3ccc(OC)cc3c12	NSD2 HMT inh 56.2 (no result: UCH37 DUB inh, SIRT5 block) | Alpha artifact inactive
COCCCNC(=S)Nc1cccc2ncccc12	NSD2 HMT inh 86.1 (no result: SIRT5 block) | Alpha artifact inactive
COc1cc(-c2nnc(SCc3cc(=O)oc4cc(O)c(O)cc34)o2)cc(OC)c1OC	NSD2 HMT inh 82.7 (no result: FGF22 binding, Casp6 inh, SIRT5 block) | Alpha artifact 0.993µM
Cc1ccc(-c2cc(C(F)(F)F)n3nc(C(=O)N4CCN5CCCC5C4)cc3n2)cc1 (stereo not given)	NSD2 HMT inh 75.0 | Alpha artifact inactive
Cc1c(Br)c(=O)oc2c(Br)c(O)c(O)cc12	NSD2 HMT inh 110.6, Casp6 inh 46.8 | Alpha artifact inactive
